Assay results from ChEMBL document CHEMBL3102835, “Dimeric unnatural polyproline-rich peptides with enhanced antibacterial activity” (Bioorg Med Chem Lett, 2014).
In brackets after ≈: the same amount, converted by molar mass.

Legend:
Escherichia coli [1] = assay: Drug uptake in Escherichia coli ATCC 25922 assessed as increase in cellular fluorescence at 10 uM after 6 hrs by confocal microscopic analysis; format: ADME, organism-based; details: in vivo
Summary of the method: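 E. coli ATCC 25922 grown to mid-exponential phase in MHB at 37 °C, pelleted and resuspended in fresh MHB. Exposed to 10 µM fluorescein-labelled peptide or buffer for 10 min, 1 h or 6 h at 37 °C. Cells washed in PBS, fixed in 10% formalin, stained with 1 µM Hoechst, mounted on poly-lysine coverslips. Confocal imaging at equal laser intensity.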

Escherichia coli [2] = assay: Antibacterial activity against Escherichia coli by broth microdilution method; format: functional
Summary of the method: (§1)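 Broth microdilution. E. coli ATCC 25922 or S. aureus ATCC 25923 grown to mid-exponential phase in TSB at 37 °C, 200 rpm. MIC taken as the lowest concentration with no growth.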

Staphylococcus aureus = assay: Antibacterial activity against Staphylococcus aureus by broth microdilution method; format: functional; summary of the method: as §1
Escherichia coli [3] = assay: Antibacterial activity against Escherichia coli ATCC 25922 assessed as release of beta-galactosidase at 20 µM after 1 hr relative to control
Escherichia coli [4] = assay: Antibacterial activity against Escherichia coli ATCC 25922 assessed as release of beta-galactosidase at 5 times MIC after 1 hr relative to control; format: functional
Escherichia coli [5] = assay: Antibacterial activity against Escherichia coli ATCC 25922 assessed as release of beta-galactosidase after 1 hr relative to control; format: functional
Summary of the method: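 Cells washed twice in TSB, then exposed to peptide at 1× or 5× MIC for 1 h at 37 °C. Supernatant collected by cold centrifugation and mixed with ONPG. Release expressed versus buffer control.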

[6] = Toxicity in human RBC assessed as hemolysis by measuring hemoglobin release at 1 uM after 1 hr; format: cell-based; details: erythrocyte
Summary of the method: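 Fresh human RBCs from healthy volunteers, washed three times in PBS pH 7.4 and used as an 8% (v/v) suspension. Mixed with two-fold serial peptide dilutions and incubated 1 h at 37 °C. Positive controls were melittin and 1% Triton X-100.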

Row | SMILES | Drug uptake (Escherichia coli [1]) | MIC (Escherichia coli [2]) [µM] | MIC (Staphylococcus aureus) [µM] | fold change (FC) (Escherichia coli [3]) | fold change (FC) (Escherichia coli [4]) | fold change (FC) (Escherichia coli [5]) | Activity [6]
1 | CC(C)COC1C[C@@H](C(=O)N2CC(OCCCNC(=N)N)C[C@H]2C(=O)N2CC(OCCCNC(=N)N)C[C@H]2C(=O)N2CC(OCC(C)C)C[C@H]2C(=O)N2CC(OCCCNC(=N)N)C[C@H]2C(=O)N2CC(OCCCNC(=N)N)C[C@H]2C(=O)N2CC(OCC(C)C)C[C@H]2C(=O)N2CC(OCCCNC(=N)N)C[C@H]2C(=O)N2CC(OCCCNC(=N)N)C[C@H]2C(=O)N2C[C@@H](OCC(C)C)CC2C(N)=O)N(C(=O)CNC(=O)c2ccc(-c3c4ccc(=O)cc-4oc4cc(O)ccc34)c(C(=O)O)c2)C1 (stereo not given in full) | Active | 60 (≈ 143 µg/mL) | 60 (≈ 143 µg/mL) | 3 | – | – | –
2 | CC(=O)NCC(=O)N(CCCCC(=O)NCC(=O)N1CC(OCC(C)C)C[C@H]1C(=O)N1CC(OCCCNC(=N)N)C[C@H]1C(=O)N1CC(OCCCNC(=N)N)C[C@H]1C(=O)N1CC(OCC(C)C)C[C@H]1C(=O)N1CC(OCCCNC(=N)N)C[C@H]1C(=O)N1CC(OCCCNC(=N)N)C[C@H]1C(=O)N1CC(OCC(C)C)C[C@H]1C(=O)N1CC(OCCCNC(=N)N)C[C@H]1C(=O)N1CC(OCCCNC(=N)N)C[C@H]1C(=O)N1CC(OCC(C)C)C[C@H]1C(N)=O)CCCCC(=O)NCC(=O)N1CC(OCC(C)C)C[C@H]1C(=O)N1CC(OCCCNC(=N)N)C[C@H]1C(=O)N1CC(OCCCNC(=N)N)C[C@H]1C(=O)N1CC(OCC(C)C)C[C@H]1C(=O)N1CC(OCCCNC(=N)N)C[C@H]1C(=O)N1CC(OCCCNC(=N)N)C[C@H]1C(=O)N1CC(OCC(C)C)C[C@H]1C(=O)N1CC(OCCCNC(=N)N)C[C@H]1C(=O)N1CC(OCCCNC(=N)N)C[C@H]1C(=O)N1CC(OCC(C)C)C[C@H]1C(N)=O (stereo not given in full) | – | 1 (≈ 4.33 µg/mL) | 2 (≈ 8.66 µg/mL) | – | – | – | –
3 | CC(=O)NCC(=O)N(CCCCC(=O)NCCC(=O)N1CC(OCC(C)C)C[C@H]1C(=O)N1CC(OCCCNC(=N)N)C[C@H]1C(=O)N1CC(OCCCNC(=N)N)C[C@H]1C(=O)N1CC(OCC(C)C)C[C@H]1C(=O)N1CC(OCCCNC(=N)N)C[C@H]1C(=O)N1CC(OCCCNC(=N)N)C[C@H]1C(=O)N1CC(OCC(C)C)C[C@H]1C(=O)N1CC(OCCCNC(=N)N)C[C@H]1C(=O)N1CC(OCCCNC(=N)N)C[C@H]1C(=O)N1CC(OCC(C)C)C[C@H]1C(N)=O)CCCCC(=O)NCCC(=O)N1CC(OCC(C)C)C[C@H]1C(=O)N1CC(OCCCNC(=N)N)C[C@H]1C(=O)N1CC(OCCCNC(=N)N)C[C@H]1C(=O)N1CC(OCC(C)C)C[C@H]1C(=O)N1CC(OCCCNC(=N)N)C[C@H]1C(=O)N1CC(OCCCNC(=N)N)C[C@H]1C(=O)N1CC(OCC(C)C)C[C@H]1C(=O)N1CC(OCCCNC(=N)N)C[C@H]1C(=O)N1CC(OCCCNC(=N)N)C[C@H]1C(=O)N1CC(OCC(C)C)C[C@H]1C(N)=O (stereo not given in full) | – | 4 (≈ 17.4 µg/mL) | 8 (≈ 34.9 µg/mL) | – | – | – | –
4 | CC(=O)NCC(=O)N(CCCCC(=O)NCCCC(=O)N1CC(OCC(C)C)C[C@H]1C(=O)N1CC(OCCCNC(=N)N)C[C@H]1C(=O)N1CC(OCCCNC(=N)N)C[C@H]1C(=O)N1CC(OCC(C)C)C[C@H]1C(=O)N1CC(OCCCNC(=N)N)C[C@H]1C(=O)N1CC(OCCCNC(=N)N)C[C@H]1C(=O)N1CC(OCC(C)C)C[C@H]1C(=O)N1CC(OCCCNC(=N)N)C[C@H]1C(=O)N1CC(OCCCNC(=N)N)C[C@H]1C(=O)N1CC(OCC(C)C)C[C@H]1C(N)=O)CCCCC(=O)NCCCC(=O)N1CC(OCC(C)C)C[C@H]1C(=O)N1CC(OCCCNC(=N)N)C[C@H]1C(=O)N1CC(OCCCNC(=N)N)C[C@H]1C(=O)N1CC(OCC(C)C)C[C@H]1C(=O)N1CC(OCCCNC(=N)N)C[C@H]1C(=O)N1CC(OCCCNC(=N)N)C[C@H]1C(=O)N1CC(OCC(C)C)C[C@H]1C(=O)N1CC(OCCCNC(=N)N)C[C@H]1C(=O)N1CC(OCCCNC(=N)N)C[C@H]1C(=O)N1CC(OCC(C)C)C[C@H]1C(N)=O (stereo not given in full) | – | 1 (≈ 4.39 µg/mL) | 4 (≈ 17.5 µg/mL) | – | – | – | –
5 | CC(C)COC1C[C@@H](C(=O)N2CC(OCCCNC(=N)N)C[C@H]2C(=O)N2CC(OCCCNC(=N)N)C[C@H]2C(=O)N2CC(OCC(C)C)C[C@H]2C(=O)N2CC(OCCCNC(=N)N)C[C@H]2C(=O)N2CC(OCCCNC(=N)N)C[C@H]2C(=O)N2CC(OCC(C)C)C[C@H]2C(=O)N2CC(OCCCNC(=N)N)C[C@H]2C(=O)N2CC(OCCCNC(=N)N)C[C@H]2C(=O)N2CC(OCC(C)C)C[C@H]2C(=O)N2CC(OCCCNC(=N)N)C[C@H]2C(=O)N2CC(OCCCNC(=N)N)C[C@H]2C(=O)N2CC(OCC(C)C)C[C@H]2C(N)=O)N(C(=O)CNC(=O)c2ccc(-c3c4ccc(=O)cc-4oc4cc(O)ccc34)c(C(=O)O)c2)C1 (stereo not given in full) | – | 4 (≈ 11.9 µg/mL) | 12 (≈ 35.7 µg/mL) | – | 3 | – | –
6 | CC[C@H](C)[C@H](NC(=O)CN)C(=O)NCC(=O)N[C@@H](C)C(=O)N[C@H](C(=O)N[C@@H](CC(C)C)C(=O)N[C@@H](CCCCN)C(=O)N[C@H](C(=O)N[C@@H](CC(C)C)C(=O)N[C@H](C(=O)N[C@H](C(=O)NCC(=O)N[C@@H](CC(C)C)C(=O)N1CCC[C@H]1C(=O)N[C@@H](C)C(=O)N[C@@H](CC(C)C)C(=O)N[C@H](C(=O)N[C@@H](CO)C(=O)N[C@@H](Cc1c[nH]c2ccccc12)C(=O)N[C@H](C(=O)N[C@@H](CCCCN)C(=O)N[C@@H](CCCNC(=N)N)C(=O)N[C@@H](CCCCN)C(=O)N[C@@H](CCCNC(=N)N)C(=O)N[C@@H](CCC(N)=O)C(=O)N[C@@H](CCC(N)=O)C(N)=O)[C@@H](C)CC)[C@@H](C)CC)[C@@H](C)O)[C@@H](C)O)C(C)C)C(C)C [MELITTIN] | – | – | – | – | – | 8 | Toxic
